ChEMBL document CHEMBL5042469, “Unique Molecular Interaction with the Histone Deacetylase 6 Catalytic Tunnel: Crystallographic and Biological Characterization of a Model Chemotype” (J Med Chem, 2021)

Experiments:
[1] = target: T1, Histone deacetylase 11 (Homo sapiens, UniProt Q96DB2); experiment: Inhibition of full length human HDAC11 using FAM-labeled acetylated peptide as substrate by electrophoretic mobility shift assay
T1 sequence (Q96DB2 whole entry): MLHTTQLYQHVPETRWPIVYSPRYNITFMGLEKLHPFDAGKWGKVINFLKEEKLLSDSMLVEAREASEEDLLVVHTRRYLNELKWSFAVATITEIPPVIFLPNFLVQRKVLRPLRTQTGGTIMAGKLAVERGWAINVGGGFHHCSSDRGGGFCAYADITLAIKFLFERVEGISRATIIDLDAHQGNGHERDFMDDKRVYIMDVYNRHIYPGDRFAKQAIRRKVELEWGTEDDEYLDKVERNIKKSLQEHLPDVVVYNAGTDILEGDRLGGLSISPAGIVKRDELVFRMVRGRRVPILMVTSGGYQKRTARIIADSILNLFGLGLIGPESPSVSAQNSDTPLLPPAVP
Outline: (§1)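 Full-length human HDAC isoform enzymatic assay by electrophoretic mobility shift, using a FAM-labelled acetylated peptide substrate. […] Values are the mean of duplicate experiments with 95% confidence intervals.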

[2] = target: T2, Protein deacetylase HDAC6 (Homo sapiens, UniProt Q9UBN7); experiment: Inhibition of full length human HDAC6 using FAM-labeled acetylated peptide as substrate by electrophoretic mobility shift assay
T2 sequence (Q9UBN7 whole entry): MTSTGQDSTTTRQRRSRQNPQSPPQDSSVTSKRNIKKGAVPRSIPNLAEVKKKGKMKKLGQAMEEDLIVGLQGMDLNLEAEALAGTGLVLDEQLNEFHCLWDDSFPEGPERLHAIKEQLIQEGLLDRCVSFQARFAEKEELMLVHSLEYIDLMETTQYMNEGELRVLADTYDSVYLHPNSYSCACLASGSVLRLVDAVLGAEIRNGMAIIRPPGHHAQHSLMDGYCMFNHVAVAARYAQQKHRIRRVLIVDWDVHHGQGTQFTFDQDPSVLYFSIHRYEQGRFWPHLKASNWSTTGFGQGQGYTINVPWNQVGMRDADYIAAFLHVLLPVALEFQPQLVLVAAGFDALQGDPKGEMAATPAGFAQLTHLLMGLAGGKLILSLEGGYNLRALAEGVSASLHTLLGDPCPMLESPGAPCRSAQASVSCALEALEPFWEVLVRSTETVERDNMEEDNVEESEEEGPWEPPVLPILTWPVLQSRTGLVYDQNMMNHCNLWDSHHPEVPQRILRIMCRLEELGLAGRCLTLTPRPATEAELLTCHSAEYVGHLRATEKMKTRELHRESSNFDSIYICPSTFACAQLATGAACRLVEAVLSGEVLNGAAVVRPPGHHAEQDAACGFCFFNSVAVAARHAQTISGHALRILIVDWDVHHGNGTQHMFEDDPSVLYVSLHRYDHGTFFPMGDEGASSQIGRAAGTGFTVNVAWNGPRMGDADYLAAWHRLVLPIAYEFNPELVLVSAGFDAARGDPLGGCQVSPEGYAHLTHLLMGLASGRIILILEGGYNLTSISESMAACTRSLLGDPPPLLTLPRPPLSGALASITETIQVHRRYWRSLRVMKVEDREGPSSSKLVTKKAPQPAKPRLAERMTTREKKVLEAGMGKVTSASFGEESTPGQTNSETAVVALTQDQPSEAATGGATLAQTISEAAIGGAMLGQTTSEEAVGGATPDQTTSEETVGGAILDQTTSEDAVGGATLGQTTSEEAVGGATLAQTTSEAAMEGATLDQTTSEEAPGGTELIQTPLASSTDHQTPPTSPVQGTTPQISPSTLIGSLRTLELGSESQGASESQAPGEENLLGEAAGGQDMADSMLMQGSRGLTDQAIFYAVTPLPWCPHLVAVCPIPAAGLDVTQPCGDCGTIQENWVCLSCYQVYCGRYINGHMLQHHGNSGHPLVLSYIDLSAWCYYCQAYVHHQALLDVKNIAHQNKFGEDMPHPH

[3] = target: T3, Histone deacetylase 8 (Homo sapiens, UniProt Q9BY41); experiment: Inhibition of full length human HDAC8 using FAM-labeled acetylated peptide as substrate by electrophoretic mobility shift assay; outline: as §1
T3 sequence (Q9BY41 whole entry): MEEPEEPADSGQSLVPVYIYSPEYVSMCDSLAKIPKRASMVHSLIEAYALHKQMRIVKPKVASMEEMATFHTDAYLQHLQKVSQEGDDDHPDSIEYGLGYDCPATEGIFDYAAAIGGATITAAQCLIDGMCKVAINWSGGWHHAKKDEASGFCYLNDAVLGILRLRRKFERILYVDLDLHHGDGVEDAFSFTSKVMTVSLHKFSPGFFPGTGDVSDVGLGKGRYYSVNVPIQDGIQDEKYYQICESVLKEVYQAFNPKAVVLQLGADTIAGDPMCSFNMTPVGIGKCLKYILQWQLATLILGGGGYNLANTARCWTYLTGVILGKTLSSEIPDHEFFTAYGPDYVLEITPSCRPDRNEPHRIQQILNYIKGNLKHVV

[4] = target: Histone deacetylase 3 (Homo sapiens, UniProt O15379); experiment: Inhibition of full length human HDAC3 using FAM-labeled acetylated peptide as substrate by electrophoretic mobility shift assay; outline: as §1
Sequence of Histone deacetylase 3 (O15379 whole entry): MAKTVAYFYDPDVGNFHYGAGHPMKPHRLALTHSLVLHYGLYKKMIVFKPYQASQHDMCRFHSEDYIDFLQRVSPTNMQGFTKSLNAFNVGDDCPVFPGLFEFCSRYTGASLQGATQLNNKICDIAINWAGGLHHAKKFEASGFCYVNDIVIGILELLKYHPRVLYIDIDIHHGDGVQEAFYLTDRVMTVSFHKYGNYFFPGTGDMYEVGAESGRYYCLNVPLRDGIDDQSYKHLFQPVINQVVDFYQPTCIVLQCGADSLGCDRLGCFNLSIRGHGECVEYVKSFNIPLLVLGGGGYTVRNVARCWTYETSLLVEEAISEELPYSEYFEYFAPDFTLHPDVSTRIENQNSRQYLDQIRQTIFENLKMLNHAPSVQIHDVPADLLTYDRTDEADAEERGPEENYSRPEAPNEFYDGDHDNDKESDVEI

SMILES	IC50 [1]	IC50 [2]	IC50 [3]	IC50 [4]
O=C(NO)c1ccc(CN(Cc2ccccn2)S(=O)(=O)c2cc(F)c(F)c(F)c2F)cc1	941 nM	6 nM	332 nM	896 nM
CN(C)c1ccc(CN(Cc2ccc(C(=O)NO)cc2)S(=O)(=O)c2c(F)c(F)c(F)c(F)c2F)cc1	> 1000 nM	29 nM	> 1000 nM	> 1000 nM
O=C(NO)c1ccc(CNS(=O)(=O)c2c(F)c(F)c(F)c(F)c2F)cc1	> 1000 nM		> 1000 nM	> 1000 nM
O=C(NO)c1ccc(CN(Cc2ccncc2)S(=O)(=O)c2c(F)c(F)c(F)c(F)c2F)cc1	> 1000 nM	14 nM	> 1000 nM	> 1000 nM
O=C(CCCCCCC(=O)N/N=C/c1ccc(N(c2ccccc2)c2ccccc2)cc1)NO		400 nM		
O=C(NO)c1ccc(CN(Cc2ccc(C(F)(F)F)cc2)S(=O)(=O)c2c(F)c(F)c(F)c(F)c2F)cc1	> 1000 nM	45 nM	> 1000 nM	> 1000 nM
O=C(NO)c1ccc(CN(Cc2ccc(F)cc2)S(=O)(=O)c2cc(F)c(F)c(F)c2F)cc1	> 1000 nM	21 nM	860 nM	> 1000 nM

Further compounds by falling IC50 [1], results first:

IC50 [1]	IC50 [2]	IC50 [3]	IC50 [4]	SMILES
787 nM	13 nM	367 nM	> 1000 nM	O=C(NO)c1ccc(CN(Cc2ccc(F)cc2)S(=O)(=O)c2c(F)c(F)c(F)c(F)c2F)cc1
472 nM	11 nM	581 nM	> 1000 nM	O=C(NO)c1ccc(CN(Cc2ccncc2)S(=O)(=O)c2cc(F)c(F)c(F)c2F)cc1
263 nM	10 nM	241 nM	> 1000 nM	O=C(NO)c1ccc(CN(Cc2ccccc2F)S(=O)(=O)c2cc(F)c(F)c(F)c2F)cc1
235 nM	14 nM	412 nM	> 1000 nM	O=C(NO)c1ccc(CN(Cc2cccc(F)c2)S(=O)(=O)c2cc(F)c(F)c(F)c2F)cc1
122 nM	9 nM	150 nM	> 1000 nM	O=C(NO)c1ccc(CN(Cc2ccccc2)S(=O)(=O)c2c(F)c(F)c(F)c(F)c2F)cc1
115 nM	5 nM	155 nM	697 nM	O=C(NO)c1ccc(CN(Cc2ccccc2)S(=O)(=O)c2cc(F)c(F)c(F)c2F)cc1
88 nM	42 nM	68 nM	> 1000 nM	CC(C)(C)c1ccc(CN(Cc2ccc(C(=O)NO)cc2)S(=O)(=O)c2c(F)c(F)c(F)c(F)c2F)cc1
73 nM	6 nM	101 nM	> 1000 nM	Cc1ccc(CN(Cc2ccc(C(=O)NO)cc2)S(=O)(=O)c2c(F)c(F)c(F)c(F)c2F)cc1
